TRPC4 act – opens the mouse TRPC4 cation channel; B-score at 10 µM; Q9QUQ5; HEK293 TRPC4beta/mu-opioid, Fluo4 calcium fluorescence; stronger effect = higher value; AID 2237; 310,000 tested, 0.49% active;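 active means B-score above 5 SD of library B-scores, and initial fluorescence ratio not above library mean plus 5 SD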;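 further: positive B-score marks a calcium rise read as TRPC4 activation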
Target sequence (Q9QUQ5 whole entry, looked up): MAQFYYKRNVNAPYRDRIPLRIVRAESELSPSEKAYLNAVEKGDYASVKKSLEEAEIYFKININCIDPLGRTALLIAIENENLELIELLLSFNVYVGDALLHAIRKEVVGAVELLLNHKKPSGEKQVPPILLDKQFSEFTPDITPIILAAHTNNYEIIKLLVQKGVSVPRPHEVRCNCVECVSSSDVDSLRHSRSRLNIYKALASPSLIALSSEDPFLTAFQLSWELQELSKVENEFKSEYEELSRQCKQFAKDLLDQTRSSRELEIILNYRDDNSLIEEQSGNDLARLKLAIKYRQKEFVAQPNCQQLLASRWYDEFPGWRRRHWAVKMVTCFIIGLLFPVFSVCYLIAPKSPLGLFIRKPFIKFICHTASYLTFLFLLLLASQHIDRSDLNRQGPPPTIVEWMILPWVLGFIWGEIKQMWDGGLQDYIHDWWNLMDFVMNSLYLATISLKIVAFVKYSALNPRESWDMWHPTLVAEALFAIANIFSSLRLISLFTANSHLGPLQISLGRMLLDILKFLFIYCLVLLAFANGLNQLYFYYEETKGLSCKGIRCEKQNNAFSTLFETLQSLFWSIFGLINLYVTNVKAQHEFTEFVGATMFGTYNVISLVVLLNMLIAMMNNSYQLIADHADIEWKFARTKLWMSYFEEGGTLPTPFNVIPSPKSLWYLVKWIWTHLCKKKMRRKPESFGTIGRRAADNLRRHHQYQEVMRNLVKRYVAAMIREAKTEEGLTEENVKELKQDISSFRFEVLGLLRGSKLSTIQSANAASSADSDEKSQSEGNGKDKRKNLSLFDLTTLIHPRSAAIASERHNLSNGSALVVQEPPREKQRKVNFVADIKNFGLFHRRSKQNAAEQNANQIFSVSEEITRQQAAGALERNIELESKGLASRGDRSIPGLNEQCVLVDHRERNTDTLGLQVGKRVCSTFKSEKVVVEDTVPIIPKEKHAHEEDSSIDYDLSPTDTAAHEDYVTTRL
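Technique: kinetic Fluo4 calcium fluorescence; Test system: TRPC4beta and mu-opioid receptor HEK293 stable cells; Measure: B-scored integrated calcium fluorescence ratio; Benchmarks: low control buffer alone, high control maximal DAMGO; Schedule: 45 min room-temperature Fluo4 loading, 110 s read.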
TRPC6 inh – blocks the mouse TRPC6 cation channel; HEK293-TRPC6, membrane potential dye, ACh-evoked depolarization; stronger effect = lower value; Q61143; B-score at 10 µM; 310,000 tested, 1.1% active;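 active means B-score under library mean minus 3 SD, initial fluorescence not abnormally high, positive integrated signal ratio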;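 further: B-score derived from integrated fluorescence ratio over the kinetic read; more negative B-score means stronger inhibition of depolarization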
TRPC6 activator – activators of mouse TRPC6 channel; Q61143; HEK293-TRPC6 membrane potential dye fluorescence; stronger effect = higher value; B-score at 10 µM; 310,000 tested, 0.13% active; AID 2550;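 active means B-score of the integrated fluorescence ratio above library mean plus 3 SD, and starting fluorescence ratio within library mean plus 5 SD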;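 further: higher score means more depolarization so channel activation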
TRPC4 potent – TRPC4 (mouse) allosteric potentiation | Q9QUQ5 | HEK293 TRPC4beta/mu-opioid, DAMGO EC20, Fluo-4 Ca2+ flux; stronger effect = higher value | B-score at 10 µM | 310,000 tested, 0.42% active | AID 2227;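 active means B-score of calcium response area above 5 SD of library B-scores, with initial fluorescence ratio within 5 SD of library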;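 further: B-score of integrated fluorescence ratio over time as area under calcium response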
TRPC4 inh – blocks the mouse TRPC4 cation channel; Q9QUQ5; HEK293 TRPC4beta/mu-opioid, DAMGO-evoked Fluo4 calcium flux; stronger effect = lower value; B-score at 10 µM; 300,000 tested, 0.39% active;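 active means B-score over 3 SD under the library average, no early fluorescence shift, positive overall ratio signal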
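test system = HEK293 cells with stable TRPC4beta plus mu-opioid receptor expression | detection = Fluo4 Ca2+ flux fluorescence | read-out = integrated fluorescence ratio relative to baseline, converted to per-well B score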
TRPC4 sel inh 2 – second selectivity test of TRPC6 inhibitors: effect on mouse TRPC4; inhibition, % at 10 µM; shares compounds with TRPC6 inh; 920 tested, 42% active; HEK293 TRPC4/MOR, membrane potential dye fluorescence; channel activated by saturating DAMGO dose;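 active means compounds whose fluorescence signal differed from control wells by over 3 SD, either direction, in both duplicate plates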
TRPC4 spec – tests whether TRPC6 inhibitors also affect mouse TRPC4; 920 tested, 61% active; shares compounds with TRPC6 inh; activity change, negative = inhibition, % at 10 µM; HEK293 TRPC4/mu-opioid, membrane potential fluorescence;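 active means rise or fall in signal beyond 3 SD of buffer-only wells in both replicate plates, either sign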;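 further: integrated kinetic ratio of fluorescence range over baseline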
HEK293 MPD ctr 2-1 – second counter-screen for TRPC6 inhibitors: parental HEK293 cells; shares compounds with TRPC6 inh; signal change vs control, % at 10 µM; 920 tested, 31% active; parental HEK293 membrane potential dye fluorescence; maximal acetylcholine challenge after compound addition;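 active means membrane potential signal moving either way by over 3 SD of the maximum-effect control, in both duplicate plates, meaning non-specific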
HEK293 MPD ctr-1 – counter-screen for TRPC6 inhibitors: effect in parental HEK293 cells | membrane potential signal change, % at 10 µM | shares compounds with TRPC6 inh | parental HEK293 membrane potential dye fluorescence | 920 tested, 60% active;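 active means membrane potential signal shifting up or down by more than 3 SD of buffer-only wells, on both duplicate plates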
HEK293 MPD ctr-2 – parental HEK293 nonspecific activity of TRPC6 modulators; shares compounds with TRPC6 inh; membrane potential dye fluorescence; membrane potential signal change, % at 10 µM; 2,400 tested, 51% active; AID 488924;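 active means membrane potential signal moves up or down beyond 5 SD from buffer-only wells, on both duplicate plates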
HEK293 MPD ctr 2-2 – second counter-screen for TRPC6 modulators: effect in parental HEK293 cells; shares compounds with TRPC6 inh; membrane potential dye fluorescence; after compound, maximal acetylcholine stimulation; inhibition, % at 10 µM; 2,400 tested, 14% active;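 active means membrane potential signal drops by more than 5 SD from the mean control signal, in both duplicate plates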;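 further: plate controls were acetylcholine ECmax control wells for no effect and buffer only wells for full effect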
TRPC4 ctr mod – mouse TRPC4 off-target activity of TRPC6 modulators | 2,400 tested, 69% active | shares compounds with TRPC6 inh | HEK293 TRPC4/mu-opioid, membrane potential fluorescence | percent change from control (negative = decrease, positive = increase), % at 10 µM;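 active means membrane potential signal moved up or down beyond 5 SD of buffer control wells, in both duplicate plates, actives on both sides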;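 further: plate controls were assay buffer wells for no effect and DAMGO maximal-effect wells for full effect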
TRPC4 ctr inh 2 – second selectivity test of TRPC6 modulators against mouse TRPC4; inhibition, % at 10 µM; AID 488928; 2,400 tested, 55% active; shares compounds with TRPC6 inh; HEK293 TRPC4/mu-opioid, membrane potential dye fluorescence; stimulated with maximal-effect DAMGO;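 active means drop in membrane potential signal beyond 5 SD of the control wells in both duplicate plates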;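 further: TRPC4 counter screen for TRPC6 hits run under conditions tuned for TRPC6 not TRPC4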
TRPC6 block conf – mouse TRPC6 inhibitor confirmation. shares compounds with TRPC6 inh. HEK293-TRPC6, membrane potential dye, ACh-evoked depolarization. inhibition, % at 10 µM. 3,300 tested, 43% active. AID 488960;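 active means fluorescence ratio falls more than 5 SD below the full-stimulation control mean, in both duplicate runs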;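 further: integrated fluorescence ratio of peak minus minimum over baseline after agonist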
TRPC6 act conf – mouse TRPC6 activator confirmation | HEK293-TRPC6 membrane potential dye fluorescence, FDSS | activation, % at 10 µM | 2,800 tested, 11% active | AID 488961 | shares compounds with TRPC6 inh;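 active means ratio signal rise beyond 5 SD above unstimulated control wells' mean, seen in both duplicate runs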;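 further: plate controls were buffer EC0 wells for no effect and acetylcholine ECmax response for full effect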
* hit, by the source's call; i = inactive; . = no result given; + = active, no number. In the library only some 2.3% were active in any assay of this set; here they are far more common.

SMILES	TRPC4 act	TRPC6 inh	TRPC6 activator	TRPC4 potent	TRPC4 inh	HEK293 MPD ctr-2	HEK293 MPD ctr 2-2	TRPC4 ctr mod	TRPC4 ctr inh 2	TRPC6 block conf	TRPC6 act conf	others
CC(Oc1ccccc1)C(=O)N=C1SC2CS(=O)(=O)CC2N1c1ccccc1 (centres undefined)	i	i	i	i	i	.	.	.	.	.	.
COc1ccc(-c2c[n+](CC(=O)OC3CC(C)CCC3C(C)C)c3n2CCC3)cc1 (centres undefined)	i	-6.1*	i	i	i	162%*	i	28%*	i	55%*	.
CCOc1cccc(N2CCN(CCNC(=O)Nc3ccc(C)cc3)CC2)c1C	i	i	i	i	i	.	.	.	.	.	.
O=C1NC(=Nc2ccccc2Cl)S/C1=C\c1cc([N+](=O)[O-])ccc1O	82*	i	34*	i	i	+	i	380%*	65%*	i	658%*
COc1ccc(C(=O)OC2CCCCC2CN(C)C)cc1 (centres undefined)	i	i	i	i	i	.	.	.	.	.	.
COc1ccccc1N1CCc2c(C)nc3c(OC)cccc3c21	i	-6.5*	i	i	-6*	-114%*	i	-19%*	58%*	46%*	i
Clc1ccc(SCCCCN2CCNCC2)cc1	i	-7.5*	i	14*	i	.	.	.	.	i	i	TRPC4 sel inh 2=67%*;TRPC4 spec=i;HEK293 MPD ctr 2-1=i;HEK293 MPD ctr-1=2.5%*
COc1ccc(CNC(=O)c2nn(-c3ccccc3)cc2OC)cc1	i	i	i	i	i	.	.	.	.	.	.
Cc1nc2c(cc1C#N)C(=O)c1ccccc1-2	i	-5*	i	i	i	-114%*	i	-22%*	i	i	i
CCN(CC)CCNC(=S)NC(=O)c1cn(-c2ccccc2)nc1-c1ccc(OC)cc1	i	-5.1*	i	i	i	i	i	i	58%*	i	i
O=Cc1cc(Cl)ccc1OCCN1CCC(Cc2ccccc2)CC1	i	i	i	i	i	.	.	.	.	.	.
COc1ccc(OC)c(NC(=O)CCCSc2ccccc2)c1	i	i	i	i	i	.	.	.	.	.	.
Nc1ncc(S(=O)(=O)c2ccc(Cl)cc2)c(N)n1	i	i	i	i	i	.	.	.	.	.	.
COc1ccc(C(=O)OCC2CC(c3ccccc3)=NO2)cc1OC (centres undefined)	i	-5.1*	i	i	i	i	i	i	i	i	i
Cc1cccn2c(=O)c3cc(C(=O)NCCN4CCOCC4)c(=N)n(Cc4ccc(F)cc4)c3nc12	i	-5.6*	i	i	i	i	94%*	i	i	i	i
CCCN(CCC)CC(O)Cn1cc(/C=C/C(=O)c2cccs2)c2ccccc21 (centres undefined)	i	-11*	i	i	i	.	.	.	.	i	i	TRPC4 sel inh 2=24%*;TRPC4 spec=9.6%*;HEK293 MPD ctr 2-1=i;HEK293 MPD ctr-1=16%*
O=C(CCl)N1CCN2C(=O)c3ccccc3C12c1ccc(Cl)cc1 (centres undefined)	i	i	i	i	i	.	.	.	.	.	.
CC(Nc1nc(-c2ccccc2)nc2ccccc12)c1ccccc1 (centres undefined)	i	-7.3*	i	i	i	.	.	.	.	i	i	TRPC4 sel inh 2=i;TRPC4 spec=-9.5%*;HEK293 MPD ctr 2-1=i;HEK293 MPD ctr-1=i
CC(Oc1ccccc1)C(=O)Nc1ccc(NC(=O)c2ccccc2)cc1 (centres undefined)	i	i	i	i	i	.	.	.	.	.	.
Cc1ccc([N+](=O)[O-])c(OCCCN2CCC(Cc3ccccc3)CC2)c1	i	-5.2*	i	i	i	i	i	i	73%*	53%*	i
O=C(N/N=C/c1cccs1)C1COc2ccccc2O1 (centres undefined)	i	i	i	i	i	.	.	.	.	.	.
CCNC(=O)c1cc2c(=O)n3cccc(C)c3nc2n(CCc2ccccc2)c1=N	i	-7.4*	i	i	i	-141%*	74%*	-28%*	48%*	63%*	i
Cc1cc(CN2CCCC(CO)(Cc3cccc(Cl)c3)C2)n[nH]1 (centres undefined)	i	i	i	i	i	.	.	.	.	.	.
O=c1cc(C(F)(F)F)[nH]c2ccc(OC(F)(F)F)cc12	i	-7.1*	i	i	i	.	.	.	.	104%*	.	TRPC4 sel inh 2=i;TRPC4 spec=23%*;HEK293 MPD ctr 2-1=22%*;HEK293 MPD ctr-1=13%*
CCN1CCN(C(=O)NCc2ccccc2)CC1	i	i	i	i	i	.	.	.	.	.	.
CCN(C(=O)COC(=O)c1cccs1)c1c(N)n(Cc2ccccc2)c(=O)[nH]c1=O	i	i	i	i	i	.	.	.	.	.	.
CCOc1ccc(NC(=O)C(NC(=O)C2CCC(C)CC2)C(C)C)cc1 (centres undefined)	i	-5.7*	i	i	i	i	i	i	i	i	i
